The results in this text go back to ChEMBL document CHEMBL4387709, “Discovery of Quinoline Analogues as Potent Antivirals against Enterovirus D68 (EV-D68)” (J Med Chem, 2019).

In data set [1] the test system is enterovirus D68. The experiment in a line: Antiviral activity against Enterovirus D68 US/KY/14-18953 infected in human RD cells assessed as inhibition of virus-induced cytopathic effect incubated for 5 mins under shaking condition and measured after 3 days by neutral red dye-based photometric method. The format is functional, organism-based. Particulars: Enterovirus D, US/KY/14-18953, RD. Put shortly: (§1)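 RD cells seeded one day ahead to ~90% confluence, PBS (Mg/Ca) wash, infected at ~MOI 0.01 with EV-D68 in DMEM/2% FBS/30 mM MgCl2 at 33 °C, 5% CO2. Compounds and 1% P/S added after 1 h. Plates shaken ~5 min, held 3 days, viable cells stained with neutral red (66 µg/ml), A540 read. EC50 from dose-response fits, triplicates.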

Data set [2] deals with RD. The experiment in a line: Inhibition of 2C protein in Enterovirus D68 US/KY/14-18953 infected in human RD cells assessed as reduction of VP1 expression at 1 uM measured at 9 hrs post infection by DAPI-staining based microscopy. It is filed as cell-based. The method, boiled down:
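Fixed at 9 hpi (4% formaldehyde), 0.2% Triton X-100 permeabilized, blocked with 10% bovine serum. Stained with rabbit anti-VP1 plus Alexa-488 secondary, nuclei with 300 nM DAPI. Confocal microscopy.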

Data set [3] relates to enterovirus D68. The experiment in a line: Antiviral activity against Enterovirus D68 US/MO/14-18947 infected in human RD cells assessed as inhibition of virus-induced cytopathic effect incubated for 5 mins under shaking condition and measured after 3 days by neutral red dye-based photometric method. Particulars: Enterovirus D, US/MO/14-18947, RD. The format is functional, organism-based. The method, boiled down: as §1

Data set [4] deals with Influenza B virus. The experiment in a line: Antiviral activity against Influenza B virus (B/Brisbane/60/2008) at 10 uM after 2 days by plaque assay. The format is functional, organism-based.
In data set [5] the test system is A 172. The experiment in a line: Cytotoxicity against human A172 cells after 3 days by neutral red dye-based photometric method. It is filed as cell-based. To be noted: a 172, 72 h. Put shortly: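 Uninfected cells run as in the CPE assay (33 °C, 3 days, same media) with compound. Viability by neutral red staining and 540 nm absorbance. CC50 from dose-response curves, triplicate experiments.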

Data set [6] in a line: Selectivity index, ratio of CC50 for human SH-SY5Y cells to EC50 for Enterovirus D68 US/KY/14-18953 infected in human SH-SY5Y cells. It is filed as toxicity, cell-based. To be noted: read-out: Ratio CC50/EC50. Put shortly:
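SH-SY5Y cells grown in 50% DMEM/50% F-12 with 10% FBS and 1% P/S to about 90% confluency, then infected at MOI about 1 in DMEM with 2% FBS and 30 mM MgCl2 at 33 °C. Compounds were added after 1 h. Neutral red staining was read at 540 nm after 3 days. CC50 came from uninfected cells under the same conditions. Values were triplicate dose-response fits, and SI = CC50/EC50.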

Data set [7] relates to RD. The experiment in a line: Inhibition of 2C protein in Enterovirus D68 US/KY/14-18953 infected in human RD cells assessed as reduction of VP1 expression at 1 uM measured at 9 hrs post infection by Western blot analysis. The format is cell-based. Put shortly: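 Equal protein separated and blotted to PVDF. Probed with rabbit anti-VP1 and mouse anti-GAPDH (1:3,000), HRP secondary, chemiluminescent detection. Mean of two independent experiments ± SD.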

The test system of data set [8] is enterovirus D68. Description: Antiviral activity against Enterovirus D68 US/MO/14-18947 infected in human SH-SY5Y cells assessed as inhibition of virus-induced cytopathic effect incubated for 5 mins under shaking condition and measured after 3 days by neutral red dye-based photometric method. It is filed as functional, organism-based. Particulars: Enterovirus D, US/MO/14-18947, SH-SY5Y. Put shortly: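 Virus at ~MOI 1 applied to SH-SY5Y cells (50% DMEM/50% F-12, 10% FBS) at ~90% confluence in DMEM/2% FBS/30 mM MgCl2 at 33 °C. Compounds added after 1 h with 1% P/S, shaken ~5 min, incubated 3 days. Viability read by neutral red uptake (A540). EC50 fitted from dose-response, triplicate.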

pEC50: −log10 of the molar value. The source made the active and inactive calls. The calls are words filed in the database; no cut-off is given here.

As for `O=C(NCCN1CCCC1)c1cc(-c2cccs2)nc2ccccc12`, the pEC50 in data set [1] is 7.22; in data set [3], 7.22; in data set [8], 7.70. Also, the inhibition entry in data set [2] and in data set [7] was “Active” in each case. Also, in data set [4], the outcome was inactive. For the same compound, the midpoint of cytotoxicity in data set [5], the CC50, lay at 65400 nM. Moreover, the selectivity ratio in data set [6] turned out to be 933.
